From PubChem
Only some compounds are listed: those with a hit (about 2.1% of all), similar ones and a draw of the others.
Autophagy HCS – modulators of autophagy; MEF GFP-LC3 puncta imaging; test concentration mostly 10 µM; calls only at 10 µM (by protocol); 190,000 tested, 0.98% active; AID 463193;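 active means percentage of spot-positive cells more than 3 SD above its plate mean, without a fluorescence outlier flag or 80% toxicity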;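 further: spot-positive cell cutoff set from DMSO-treated cells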
INS promoter inh – TRM-6 insulin promoter activity inhibition; 130,000 tested, 0.9% active; TRM-6 cells (human fetal islet line), insulin promoter-eGFP reporter, imaging; reporter expression induced with tamoxifen; inhibition, % at 2 µM;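 active means inhibition above the mean plus 3 SD, with well images judged a real hit on visual review, cut at about 60% in these data, passing the limit was not always enough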
Arbovirus anti – arbovirus infection inhibition; arbovirus infection cell-based antiviral screen; inhibition, % at 10 µM; 200,000 tested, 0.37% active; in the data active means inhibition above about 30%
Insulin prom up – MIN6 insulin promoter up-regulation. z-score at 5 µM. AID 1625. MIN6 insulin promoter-GFP reporter, high-content imaging; hits give high values. 190,000 tested, 0.3% active;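 active means z-score above 3 at 5 µM with at least 500 cells counted in the well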
RBBP9 inhibitor – blocks human serine hydrolase RBBP9 | O75884 | recombinant RBBP9, FP-Rh probe fluorescence polarization | inhibition, % at 7.94 µM | 220,000 tested, 0.2% active | AID 1515;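 active means inhibition above the campaign mean of all tested compounds plus 3 SD, cut at about 14% in these data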;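 further: plate controls were DMSO wells with RBBP9 for no effect and wells lacking RBBP9 protein for full effect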
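System: RBBP9 protein / Quantity: 2.5 µM RBBP9 dispensing solution, before mixing / Also added: Serine-hydrolase probe FP-Rh, 375 nM pre-mixing / Dosing: 7.94 µM single dose, 0.794% DMSO / Timing: enzyme-compound preincubation 30 min, then probe labeling 45 min, 25 °C / Signal: FP readout at 525/598 nm / Controls: DMSO-treated enzyme wells and wells lacking RBBP9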
PKD1 inh – PKD1 (human) kinase inhibition; inhibition, % (test concentration not listed); PKD1 kinase fluorescence polarization assay; AID 797; 200,000 tested, 0.056% active; in the data active means inhibition above about 50%
* hit, by the source's call; i = inactive; . = no result given; + = active, no number.

SMILES | Autophagy HCS | INS promoter inh | Arbovirus anti | Insulin prom up | RBBP9 inhibitor | PKD1 inh
COc1ccccc1Cn1c(=O)c2ccccc2n2c(Sc3ncnc4sccc34)nnc12 | i | 79* | 0 | 0.02 | -5 | 0
COc1ccc2[nH]c3c4c(ccc3c2c1)C(=O)C=CC4=O | . | . | . | -0.64 | 84* | .
CC(C)c1ccc(C2C(C#N)=C(N)N3C(=C2C#N)Sc2ccccc23)cc1 (stereo not given) | + | 5 | -2 | 0.92 | -3 | -1
O=C(Cc1ccccc1)N1CCC(c2nc(-c3ccc(F)cc3)no2)CC1 | i | . | 9 | 0.87 | -1 | 4
CC(C)CSC1=NSC2=NC(=O)/C(=C\c3cccs3)C(=N)N12 | i | -24 | 48* | 0.63 | -11 | -6
CC(=O)N1CCN(C(=O)c2cc(C)nc3ccccc23)CC1 | i | 71* | 4 | -0.05 | 0 | -1
CCCc1cc(=O)[nH]c(=S)[nH]1 | i | 14 | 4 | . | -7 | -10
Cn1ncc(Cl)c1C(=O)Nc1cccc(Cl)c1 | i | 40 | -5 | . | 3 | -6
C/C(CCC12CC3CC(CC(C3)C1)C2)=N\NC(N)=S | + | -41 | -17 | . | 1 | 3
Brc1ccc(-c2cn3ccccc3n2)s1 | i | 86* | -4 | -0.35 | -17 | 1
COc1ccccc1C(=O)Nc1ccc2c(c1)nc(CCNC(=O)c1ccccc1)n2C | . | . | . | -0.14 | -7 | .
Cc1snc(S(=O)(=O)/C(C#N)=N\Nc2ccccc2)c1C#N | i | 4 | -1 | -0.46 | 1 | 2
COc1ccc(NC(=O)c2cnc(C)cn2)cc1-n1cnnn1 | i | 46 | -5 | -1.3 | -8 | -11
Cc1ccc(/C=C(\C#N)c2nc3ccccc3[nH]2)s1 | i | 96* | -3 | -0.92 | -5 | 0
O=C(CSCCS(=O)(=O)c1ccc(Cl)cc1)Nc1ccccc1 | . | . | . | -0.62 | 0 | .
Cc1ccccc1C(=O)N1CCc2ccccc2C1 | i | -26 | 9 | 4* | -9 | 2
Cc1nnc(SCC(=O)c2ccc([N+](=O)[O-])cc2)s1 | i | . | 3 | . | -3 | -2
COc1ccc(C(=O)c2ccc(OC)c3cccc(O)c23)cc1OC | i | -10 | 0 | 0.86 | 4 | -6
COc1ccc(C2=CC(c3ccc(C)cc3)n3nnnc3N2)cc1 (stereo not given) | i | 43 | 38* | 2.1 | -4 | -1
CCCOc1cc(N(CC)CC)ccc1/C=C(/C#N)c1nc2ccc(C)cc2[nH]1 | + | . | -1 | . | -10 | -1
CC(/C=N\NC(=O)Cn1cncn1)=C/c1ccc(C(C)C)cc1 | . | . | . | 0.04 | -6 | .
Cc1cc(NC(=O)COC(=O)C(Cc2ccccc2)NC(=O)c2ccco2)no1 (stereo not given) | + | 13 | 8 | 1.7 | -5 | -9
CCN1C(=O)CSc2ccc(C(=O)NCc3ccccc3OC)cc21 | i | -3 | 2 | 3.1* | -4 | -3
COC(=O)c1cc(C#N)c(N(C)Cc2ccccc2)nc1C | i | -30 | -9 | . | -5 | -6
Cc1cc(/C=C2/C(=O)N(C)C(=S)N2C)ccc1N1CCCC1 | + | -376 | 6 | . | -1 | -1
SMILES | Autophagy HCS | INS promoter inh | Arbovirus anti | Insulin prom up | RBBP9 inhibitor | PKD1 inh
Cc1ccc(Cc2cnc(NC(=O)C3=NCCN3)s2)cc1 | i | . | 8 | 0.27 | -6 | 6
CCOC(=O)Cc1csc(NC(=O)c2sc3nc4cc(C)ccc4cc3c2N)n1 | i | -3 | 9 | 0.86 | -2 | 9
C=CCN(C(=O)c1cccc(N2C(=O)C3CC=CC(C)C3C2=O)c1)c1ccccc1 (stereo not given) | i | -83 | 30* | -0.79 | -8 | -4
Cn1c(=O)c2c(nc(N/N=C/c3cccs3)n2Cc2ccccc2)n(C)c1=O | i | . | -5 | -0.62 | -5 | -9
CCOc1ccc2nc(SCC(=O)NC(=O)C(C)C)sc2c1 | i | 100* | 1 | -0.23 | -9 | 0
FC(F)(F)c1cccc(OCc2noc(-c3ccsc3)n2)c1 | . | . | . | . | 0 | .
CCCC(=O)Nc1sc2c(c1C(=O)OCC)CC(C)(C)OC2 | i | 75* | -11 | . | -1 | -4
